Results taken from PubChem BioAssay.
The source made the active and inactive calls.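 How the source made its calls, unless noted: active means inhibition at or above 50% at 10 µM; inactive means inhibition below 50%.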

Columns and labels:
[1] = inhibitors of TNFa-induced NFkB p65 translocation, primary screen, imaging, HUVEC, MLSMR starter and 10KST1 sets (AID 438;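 active means inhibition above 20% together with a positive visual image hit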;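 further: compound added about 3h40 before a 20 min TNFalpha stimulation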;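 on inhibition: signal is the nuclear over cytoplasmic p65 intensity ratio per well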); conditions: HUVEC TNFa-induced p65 nuclear translocation; cell count: measured here: nuclei count (cytotoxicity indicator), at 2.08 µM; inhibition: at 2 µM, stronger effect = higher value, 0% TNFa-plus-vehicle, 100% no-TNFa wells
[2] = inhibitors of mutant huntingtin aggregation, primary screen, imaging, exon1htt(103Q)mCFP cells, high-content imaging (AID 483;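 active means visual image review flags a hit and inhibition of aggregation exceeds 20%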;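 further: compound exposure lasted 3 days before fixation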;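 on nuclei count: percent of the per-plate median nuclei count of sample wells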); conditions: exon1htt(103Q)mCFP cell line, aggregate imaging, at 2 µM; inhibition of aggregation: stronger effect = higher value; nuclei count: measured here: cell count, toxicity
[3] = inhibitors of E-selectin induction by TNFa, primary screen, imaging, HUVEC, immunofluorescence, MLSMR starter and 10KST1 sets (AID 487;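 active means visually confirmed hit in the image check and inhibition above 20%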;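 on inhibition: signal is fraction of cell area covered by stained E-selectin grains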;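 on nuclei count: 100% = median nuclei count of all wells on the same plate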); conditions: HUVEC TNFalpha-induced E-selectin immunofluorescence imaging, at 2 µM; inhibition: stronger effect = higher value; nuclei count: measured here: cell number, toxicity
[4] = target: Voltage-gated potassium channel subunit beta-2 (Rattus norvegicus) (UniProt P62483); test: KvBeta enzyme negative modulators, primary screen, biochemical, NADPH fluorescence (AID 622;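 active means fluorescence slope higher than the sample average by over 3 SD, cut at about -0.22 in these data, passing the limit was not always enough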;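 further: slope of raw intensity against log time taken from 70 to 1610 s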); conditions: recombinant KvBeta, 4-cyanobenzaldehyde reduction, at 10 µM, stronger effect = higher value
Voltage-gated potassium channel subunit beta-2 (Rattus norvegicus), sequence (P62483 whole entry, looked up): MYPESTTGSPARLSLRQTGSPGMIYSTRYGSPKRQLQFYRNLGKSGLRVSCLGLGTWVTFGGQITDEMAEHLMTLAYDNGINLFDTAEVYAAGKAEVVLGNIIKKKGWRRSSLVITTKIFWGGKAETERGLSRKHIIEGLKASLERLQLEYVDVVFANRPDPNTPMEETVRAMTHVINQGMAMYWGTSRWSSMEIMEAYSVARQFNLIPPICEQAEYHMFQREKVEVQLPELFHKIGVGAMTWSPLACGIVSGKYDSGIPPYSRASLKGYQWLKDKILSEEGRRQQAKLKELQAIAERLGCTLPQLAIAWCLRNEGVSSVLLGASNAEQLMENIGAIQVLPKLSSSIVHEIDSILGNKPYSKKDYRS

[5] = target: Voltage-gated potassium channel subunit beta-2 (Rattus norvegicus) (UniProt P62483); test: KvBeta positive modulators, primary screen, biochemical, NADPH fluorescence (AID 623;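 active means NADPH fluorescence slope more negative than the mean of all samples by about 3 SD, 99.7% confidence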;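 further: fluorescence intensity change per second fitted from 20 to 320 s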); conditions: Recombinant KvBeta, NADPH fluorescence decrease slope, 10 min; at 10 µM; stronger effect = lower value
[6] = target: Alpha-2C adrenergic receptor (Homo sapiens) (UniProt P18825); test: modulators of alpha2C/GIRK thallium flux, primary screen, cell-based, HEK293 alpha2C/GIRK1/2 (AID 624;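 active means fluorescence slope after compound addition differing from the mean of all screened samples at 99.7% confidence, in either direction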;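 further: slope of fluorescence ratio to pre-addition baseline per second over 15 to 24 s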); conditions: thallium flux BTC fluorescence, at 10 µM, actives lie on both sides
Alpha-2C adrenergic receptor (Homo sapiens), sequence (P18825 whole entry, looked up): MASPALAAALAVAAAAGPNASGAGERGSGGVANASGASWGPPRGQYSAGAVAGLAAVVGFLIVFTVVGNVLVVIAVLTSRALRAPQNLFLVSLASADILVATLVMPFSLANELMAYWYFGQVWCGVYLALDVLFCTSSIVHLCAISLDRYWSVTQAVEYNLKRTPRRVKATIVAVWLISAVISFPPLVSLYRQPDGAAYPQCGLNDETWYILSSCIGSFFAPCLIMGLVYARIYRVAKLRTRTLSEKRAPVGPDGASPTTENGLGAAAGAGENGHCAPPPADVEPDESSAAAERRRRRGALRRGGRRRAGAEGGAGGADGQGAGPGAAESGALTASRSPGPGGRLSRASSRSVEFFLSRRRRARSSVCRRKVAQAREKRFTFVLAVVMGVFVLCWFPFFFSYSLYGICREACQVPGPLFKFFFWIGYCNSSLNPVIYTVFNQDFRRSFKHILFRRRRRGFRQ

[7] = inhibitors of larval lipid processing in zebrafish, primary screen, whole organism, PED6 fluorescence, gall bladder and intestine (AID 686;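 active means a full or partial loss of lipid-probe fluorescence in the fish gall bladder, intestine or both, judged by eye; inactive means no fluorescence loss, or compound toxic to the fish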;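 further: larvae 5 to 7 days old with five fish per well; signal comes from phospholipase A2 cleavage of quenched PED6 carried via bile; overnight exposure to compound and PED6 before scoring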); conditions: Zebrafish larvae PED6 lipid processing, fluorescence scoring; screened at 20 µM (by protocol)
Procedure, shortened: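 Test system – live zebrafish larvae aged 5-7 days, whole organism · Buffer or medium – E3 fish medium · Reagent – quenched phospholipase substrate PED6, 100 nM final, ingested by larvae · Doses – 20 µM single dose · Incubation – overnight compound and PED6 incubation · Technique – visual fluorescence microscopy scoring of gall bladder, gut · Read-out basis – visual per-well fluorescence inhibition score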

[8] = inhibitors of Sendai virus-induced IRF3 signaling, primary screen, TLR/RLR signaling modifier project, cell-based, Sendai virus stimulus, luciferase, 10K MLSCN set (AID 602276); conditions: HEK293 RL24 IRF3 luciferase reporter, at 10 µM, stronger effect = higher value;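 further: firefly luciferase from ISG56 promoter only with Renilla not read in this screen; 0% = Sendai virus plus DMSO and 100% = medium plus DMSO without virus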
[9] = inhibitors of poly I:C-induced TLR3 signaling, primary screen, cell-based, poly I:C stimulus, luciferase, 10K MLSCN set (AID 602277;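 active means inhibition of the reporter signal at or above 50%; inactive means inhibition below 50%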); conditions: HEK293-TLR3 RL24 IRF3 luciferase reporter, at 10 µM, stronger effect = higher value

CCN(C(=O)c1cccs1)c1nnc(-c2ccncc2)s1
cell count [1]: 737
inhibition [1]: -7.1% (inactive)
inhibition of aggregation [2]: -14.4% (inactive)
nuclei count [2]: 104%
inhibition [3]: -80% (inactive)
nuclei count [3]: 115%
fluorescence slope [4]: -0.374 (inactive)
NADPH fluorescence slope [5]: -7.1e-05 (inactive)
slope [6]: 0.00498 (inactive)
outcome [7]: inactive
inhibition [8]: -7.04% (inactive)
inhibition [9]: -41.1% (inactive)

Brc1ccc2ncnc(Nc3ccc(N4CCOCC4)cc3)c2c1
cell count [1]: 534
inhibition [1]: -13.2% (inactive)
inhibition of aggregation [2]: 8.9% (inactive)
nuclei count [2]: 106%
inhibition [3]: 29.5% (inactive)
nuclei count [3]: 84.4%
fluorescence slope [4]: -0.375 (inactive)
NADPH fluorescence slope [5]: -5.5e-05 (inactive)
slope [6]: 0.00328 (inactive)
outcome [7]: inactive
inhibition [8]: 16.4% (inactive)
inhibition [9]: 1.52% (inactive)

O=C(Nc1cc(C(F)(F)F)ccc1N1CCCC1)c1ccc2c(c1)OCO2
cell count [1]: 215
inhibition [1]: 6.7% (inactive)
inhibition of aggregation [2]: 16.7% (inactive)
nuclei count [2]: 84.5%
inhibition [3]: -54.9% (inactive)
nuclei count [3]: 103%
fluorescence slope [4]: -0.461 (inactive)
NADPH fluorescence slope [5]: -2e-05 (inactive)
slope [6]: 0.00354 (inactive)
outcome [7]: inactive
inhibition [8]: 13% (inactive)
inhibition [9]: 24.5% (inactive)

COc1ccccc1-n1c(SCC(=O)NC(C)(C)C)nnc1-c1ccco1
cell count [1]: 662
inhibition [1]: -13.1% (inactive)
inhibition of aggregation [2]: 6.2% (inactive)
nuclei count [2]: 87.8%
inhibition [3]: -53% (inactive)
nuclei count [3]: 117%
fluorescence slope [4]: -0.504 (inactive)
NADPH fluorescence slope [5]: -2.6e-05 (inactive)
slope [6]: 0.0043 (inactive)
outcome [7]: inactive
inhibition [8]: 10.4% (inactive)
inhibition [9]: 15.6% (inactive)

CC1=C(C(=O)N2CCOCC2)C(c2ccccc2F)C2=C(CCCC2=O)N1 (centres undefined)
cell count [1]: 401
inhibition [1]: -0.8% (inactive)
inhibition of aggregation [2]: -15% (inactive)
nuclei count [2]: 111%
inhibition [3]: -24.5% (inactive)
nuclei count [3]: 121%
fluorescence slope [4]: -0.314 (inactive)
NADPH fluorescence slope [5]: 4.2e-06 (inactive)
slope [6]: 0.00583 (inactive)
outcome [7]: inactive
inhibition [8]: 3.26% (inactive)
inhibition [9]: 6.93% (inactive)

CNC(=O)c1ccc2nc(NC(C)=O)sc2c1
cell count [1]: 382
inhibition [1]: -10.3% (inactive)
inhibition of aggregation [2]: 4.1% (inactive)
nuclei count [2]: 74.6%
inhibition [3]: 13.2% (inactive)
nuclei count [3]: 56.8%
fluorescence slope [4]: -0.327 (inactive)
NADPH fluorescence slope [5]: -6.5e-05 (inactive)
slope [6]: 0.00564 (inactive)
outcome [7]: inactive
inhibition [8]: -11.9% (inactive)
inhibition [9]: -21.9% (inactive)

CCOC(=O)N1CCN(C(=O)CN(C2CCCCC2)S(=O)(=O)c2ccc(F)cc2)CC1
cell count [1]: 645
inhibition [1]: -10.7% (inactive)
inhibition of aggregation [2]: 18.3% (inactive)
nuclei count [2]: 81.3%
inhibition [3]: -51.6% (inactive)
nuclei count [3]: 108%
fluorescence slope [4]: -0.355 (inactive)
NADPH fluorescence slope [5]: -7.3e-05 (inactive)
slope [6]: 0.00492 (inactive)
outcome [7]: inactive
inhibition [8]: 21.5% (inactive)
inhibition [9]: 81.8% (active)

CN1CCN(c2ccc(Cl)cc2NC(=O)c2cccc(S(=O)(=O)N(C)C)c2)CC1
cell count [1]: 378
inhibition [1]: 0.5% (inactive)
inhibition of aggregation [2]: -6.9% (inactive)
nuclei count [2]: 133%
inhibition [3]: 14.4% (inactive)
nuclei count [3]: 88.8%
fluorescence slope [4]: -0.373 (inactive)
NADPH fluorescence slope [5]: -2e-05 (inactive)
slope [6]: 0.00491 (inactive)
outcome [7]: inactive
inhibition [8]: 6.8% (inactive)
inhibition [9]: 12.4% (inactive)

COc1cc(-c2nc(-c3ccncc3)no2)cc(OC)c1OC
cell count [1]: 491
inhibition [1]: -1.1% (inactive)
inhibition of aggregation [2]: -1.8% (inactive)
nuclei count [2]: 88.9%
inhibition [3]: 58.4% (inactive)
nuclei count [3]: 50.2%
fluorescence slope [4]: -0.341 (inactive)
NADPH fluorescence slope [5]: -3.8e-05 (inactive)
slope [6]: 0.00475 (inactive)
outcome [7]: inactive
inhibition [8]: 4.77% (inactive)
inhibition [9]: -3.43% (inactive)

COc1cc(S(=O)(=O)NC2CCCCC2C)ccc1Cl (centres undefined)
cell count [1]: 691
inhibition [1]: 4.8% (inactive)
inhibition of aggregation [2]: -2% (inactive)
nuclei count [2]: 114%
inhibition [3]: -69.9% (inactive)
nuclei count [3]: 106%
fluorescence slope [4]: -0.411 (inactive)
NADPH fluorescence slope [5]: 2.4e-05 (inactive)
slope [6]: 0.00366 (inactive)
outcome [7]: inactive
inhibition [8]: -3.61% (inactive)
inhibition [9]: -3.48% (inactive)

COc1cccc(N2C(=O)N(c3ccccc3Cl)C3CS(=O)(=O)CC32)c1 (centres undefined)
cell count [1]: 366
inhibition [1]: -0.4% (inactive)
inhibition of aggregation [2]: -6% (inactive)
nuclei count [2]: 118%
inhibition [3]: -47.6% (inactive)
nuclei count [3]: 122%
fluorescence slope [4]: -0.336 (inactive)
NADPH fluorescence slope [5]: -1.8e-05 (inactive)
slope [6]: 0.00497 (inactive)
outcome [7]: inactive
inhibition [8]: 15.6% (inactive)
inhibition [9]: 20% (inactive)

Cn1nc(C(C)(C)C)cc1C(=O)NCc1ccc(N2CCCC2=O)cc1
cell count [1]: 651
inhibition [1]: -10.6% (inactive)
inhibition of aggregation [2]: -12.4% (inactive)
nuclei count [2]: 70.7%
inhibition [3]: -11.3% (inactive)
nuclei count [3]: 107%
fluorescence slope [4]: -0.456 (inactive)
NADPH fluorescence slope [5]: -9.7e-05 (inactive)
slope [6]: 0.00425 (inactive)
outcome [7]: inactive; toxic
inhibition [8]: 9.24% (inactive)
inhibition [9]: -37.1% (inactive)
